Results: ChEMBL document CHEMBL4304827, “Design, synthesis and evaluation of structurally diverse chrysin-chromene-spirooxindole hybrids as anticancer agents” (Bioorg Med Chem, 2019)

Assays:
[1] = tested on: A549; assay: Antiproliferative activity against human A549 cells assessed as reduction in cell proliferation incubated for 48 hrs by MTT assay; assay type: functional, cell-based; conditions: A549, 48 h
Summary of the method: (§1)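 Log-phase cells were plated at 5 × 10^3/well in RPMI-1640 with 10% FBS and cultured 24 h. Compounds were added at graded concentrations (DMSO <0.1%) for 48 h. MTT (5 mg/mL) was added for about 4 h, formazan was dissolved in DMSO and A490 was read. IC50 was calculated from ≥3 independent experiments and reported as mean ± SD. Chrysin served as positive control.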

[2] = tested on: K562; assay: Antiproliferative activity against human K562 cells assessed as reduction in cell proliferation incubated for 48 hrs by MTT assay; assay type: functional, cell-based; conditions: K562, 48 h; summary of the method: as §1
[3] = tested on: NCI-H1299; assay: Antiproliferative activity against human H1299 cells assessed as reduction in cell proliferation incubated for 48 hrs by MTT assay; assay type: functional, cell-based; conditions: NCI-H1299, 48 h; summary of the method: as §1
[4] = tested on: PC-3; assay: Antiproliferative activity against human PC3 cells assessed as reduction in cell proliferation incubated for 48 hrs by MTT assay; assay type: functional, cell-based; conditions: PC-3, 48 h; summary of the method: as §1
[5] = tested on: MRC5; assay: Cytotoxicity against human MRC5 cells assessed as reduction in cell proliferation incubated for 48 hrs by MTT assay; assay type: cell-based; conditions: MRC5, 48 h; summary of the method: as §1

SMILES	IC50 [1] [µM]	IC50 [2] [µM]	IC50 [3] [µM]	IC50 [4] [µM]	IC50 [5] [µM]
N#CC1=C(N)Oc2cc3oc(-c4ccccc4)cc(=O)c3c(O)c2C12C(=O)Nc1cc(Br)ccc12 (stereo not given)	9.34	8.7	14.4	24.8	–
COc1ccc(-c2cc(=O)c3c(O)c4c(cc3o2)OC(N)=C(C#N)C42C(=O)N(Cc3ccccc3)c3ccccc32)c(OC)c1 (stereo not given)	> 50	> 50	> 50	> 50	–
N#CC1=C(N)Oc2cc3oc(-c4ccccc4)cc(=O)c3c(O)c2C12C(=O)Nc1c(Cl)cccc12 (stereo not given)	> 50	37.5	> 50	> 50	–
COc1ccc(-c2cc(=O)c3c(O)c4c(cc3o2)OC(N)=C(C#N)C42C(=O)N(C)c3ccc(C)cc32)c(OC)c1 (stereo not given)	> 50	12.2	> 50	> 50	–
CCN1C(=O)C2(C(C#N)=C(N)Oc3cc4oc(-c5ccccc5)cc(=O)c4c(O)c32)c2cc(C)ccc21 (stereo not given)	> 50	> 50	> 50	> 50	–
Cc1ccc2c(c1)C1(C(=O)N2Cc2ccccc2)C(C#N)=C(N)Oc2cc3oc(-c4ccccc4F)cc(=O)c3c(O)c21 (stereo not given)	> 50	> 50	> 50	> 50	–
N#CC1=C(N)Oc2cc3oc(-c4ccccc4)cc(=O)c3c(O)c2C12C(=O)N(Cc1ccccc1)c1ccc(F)cc12 (stereo not given)	> 50	> 50	> 50	> 50	–
Cc1ccc2c(c1)C1(C(=O)N2)C(C#N)=C(N)Oc2cc3oc(-c4ccccc4)cc(=O)c3c(O)c21 (stereo not given)	> 50	> 50	> 50	> 50	–
O=c1cc(-c2ccccc2)oc2cc(O)cc(O)c12 [CHRYSIN]	> 50	> 50	> 50	> 50	> 100
CC(C)(C)OC(=O)CN1C(=O)C2(C(C#N)=C(N)Oc3cc4oc(-c5ccccc5)cc(=O)c4c(O)c32)c2ccccc21 (stereo not given)	> 50	> 50	> 50	> 50	–
CN1C(=O)C2(C(C#N)=C(N)Oc3cc4oc(-c5ccccc5)cc(=O)c4c(O)c32)c2ccccc21 (stereo not given)	> 50	> 50	> 50	> 50	–
CN1C(=O)C2(C(C#N)=C(N)Oc3cc4oc(-c5ccccc5)cc(=O)c4c(O)c32)c2cccc(Cl)c21 (stereo not given)	> 50	41.4	> 50	> 50	–
CCN1C(=O)C2(C(C#N)=C(N)Oc3cc4oc(-c5ccccc5)cc(=O)c4c(O)c32)c2cccc(C)c21 (stereo not given)	> 50	> 50	> 50	> 50	–
N#CC1=C(N)Oc2cc3oc(-c4ccccc4)cc(=O)c3c(O)c2C12C(=O)N(c1ccccc1)c1ccccc12 (stereo not given)	> 50	> 50	> 50	> 50	–
Cc1ccc2c(c1)C1(C(=O)N2Cc2ccccc2)C(C#N)=C(N)Oc2cc3oc(-c4ccccc4)cc(=O)c3c(O)c21 (stereo not given)	> 50	> 50	> 50	> 50	–
N#CC1=C(N)Oc2cc3oc(-c4ccccc4)cc(=O)c3c(O)c2C12C(=O)Nc1cc(Cl)ccc12 (stereo not given)	8.47	9.25	16.6	25.7	–
COc1ccc2c(c1)C1(C(=O)N2Cc2ccccc2)C(C#N)=C(N)Oc2cc3oc(-c4ccccc4)cc(=O)c3c(O)c21 (stereo not given)	> 50	> 50	> 50	> 50	–
N#CC1=C(N)Oc2cc3oc(-c4ccccc4)cc(=O)c3c(O)c2C12C(=O)N(Cc1ccccc1)c1ccc(Br)cc12 (stereo not given)	> 50	36.4	> 50	> 50	–
N#CC1=C(N)Oc2cc3oc(-c4ccccc4)cc(=O)c3c(O)c2C12C(=O)N(Cc1ccccc1)c1ccc(Cl)cc12 (stereo not given)	> 50	36.3	> 50	> 50	–
N#CC1=C(N)Oc2cc3oc(-c4ccccc4)cc(=O)c3c(O)c2C12C(=O)N(Cc1ccccc1)c1c(Cl)cccc12 (stereo not given)	> 50	47.8	> 50	> 50	–
Cc1ccc2c(c1)C1(C(=O)N2C)C(C#N)=C(N)Oc2cc3oc(-c4ccccc4)cc(=O)c3c(O)c21 (stereo not given)	7.06	5.87	10.2	> 50	–
N#CC1=C(N)Oc2cc3oc(-c4ccccc4)cc(=O)c3c(O)c2C12C(=O)Nc1ccccc12 (stereo not given)	37.6	36.4	> 50	> 50	–
Cc1cccc2c1N(Cc1ccccc1)C(=O)C21C(C#N)=C(N)Oc2cc3oc(-c4ccccc4)cc(=O)c3c(O)c21 (stereo not given)	> 50	> 50	> 50	> 50	–
CCN1C(=O)C2(C(C#N)=C(N)Oc3cc4oc(-c5ccc(OC)cc5OC)cc(=O)c4c(O)c32)c2cc(Br)ccc21 (stereo not given)	> 50	16.1	> 50	> 50	–
CN1C(=O)C2(C(C#N)=C(N)Oc3cc4oc(-c5ccccc5)cc(=O)c4c(O)c32)c2cc(Cl)ccc21 (stereo not given)	4.72	4.34	11.2	21.4	–
CCN1C(=O)C2(C(C#N)=C(N)Oc3cc4oc(-c5ccc(OC)cc5OC)cc(=O)c4c(O)c32)c2cc(Cl)ccc21 (stereo not given)	> 50	8.45	> 50	> 50	–
